As a reminder, the MIC90 is the lowest concentration that inhibits either 90% of growth or 90% of the strains tested, depending on the study. By IC50 is commonly meant the point on the concentration scale where inhibition reaches its midpoint. In general, clearance refers to a measure of how efficiently the substance is removed, as volume per time. One may read the AUC(0-inf) as total exposure, with the tail of the curve extrapolated. As a reminder, the bioavailability is dose-corrected exposure relative to a reference, in per cent.

From ChEMBL document CHEMBL4610003 (Bioorg Med Chem, 2020) come the findings set out here.

Values after ≈ are worked out from the molar mass of the structure shown. Where only a bound is given, the exact number is not on record here.

Series [1] has as its system Mycobacterium tuberculosis. Description: Antimycobacterial activity against Mycobacterium tuberculosis H37Rv assessed as bacterial growth inhibition under replicating, aerobic condition by microplate Alamar blue assay. In kind it is functional. A digest of the protocol:
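Read-out is MIC90, the lowest concentration giving 90% growth inhibition of M.tb H37Rv, in µg/mL. Bacteria were grown under aerobic, replicating conditions (MABA).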
Background: The colour change of resazurin is a common sign of viable cells or microbes.

Series [2] has as its system Mycobacterium tuberculosis. The series is described as follows: Antimycobacterial activity against Mycobacterium tuberculosis H37Rv assessed as bacterial growth inhibition incubated for 10 days under anerobic condition followed by incubation under ambient gaseous condition for […] by low oxygen recovery assay. In kind it is functional. In outline:
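Read-out is MIC90, the lowest concentration giving 90% growth inhibition of M.tb H37Rv, in µg/mL. Bacteria were held under non-replicating, low-oxygen conditions (LORA).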

The target of series [3] is Voltage-gated inwardly rectifying potassium channel KCNH2 (Homo sapiens, UniProt Q12809). Description: Inhibition of human ERG.
A short description of series [4]: Intrinsic clearance in human liver microsomes assessed per mg protein. In kind it is ADME, Microsome. As to conditions: read-out: CLH. In outline:
(§1)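 Clearance of compound by human or mouse liver microsomes, expressed as µL/min/mg protein.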
On the technique in general: Microsomes from liver hold many membrane-bound enzymes, among them those of drug oxidation.

Series [5] is described as follows: Intrinsic clearance in mouse liver microsomes assessed per mg protein. In kind it is ADME, Microsome. As to conditions: read-out: CLH. A digest of the protocol: as §1
Series [6] in a line: Clearance in CD-1 mouse at 2 to 3 mg/kg, iv administered as single bolus dose. In kind it is ADME, organism-based. Particulars: in vivo. In outline:
(§2)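 Male CD-1 mice received a single intravenous bolus at 2–3 mg/kg. Reported values are IV clearance and the apparent volume of distribution during the terminal phase, in L/kg.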

Series [7] can be described thus: Apparent volume of distribution during terminal phase in CD-1 mouse at 2 to 3 mg/kg, iv administered as single bolus dose. As to conditions: in vivo. In kind it is ADME, organism-based. In outline:
as §2

Series [8] in a line: AUC (0 to infinity) in CD-1 mouse at 10 mg/kg, po via gavage administered as single dose. In kind it is ADME, organism-based. The arrangement: dose 10 mg/kg, route oral, time infinity. As to conditions: in vivo. A digest of the protocol:
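Male CD-1 mice given a single 10 mg/kg dose by oral gavage. Exposure is reported as area under the curve from 0 to infinity in µg*h/mL.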

The nature of series [9]: Oral bioavailability in CD-1 mouse at 10 mg/kg administered via gavage as single dose. In kind it is ADME, organism-based. As to conditions: in vivo.
In series [10] the test system is Vero. The series is described as follows: Cytotoxicity against African green monkey Vero cells assessed as reduction in cell viability incubated for 72 hrs by […] assay. In kind it is cell-based. Particulars: Chlorocebus sabaeus. Background: Tetrazolium dyes change colour on reduction, which living cells bring about.

Chain of Voltage-gated inwardly rectifying potassium channel KCNH2 (Q12809 whole entry): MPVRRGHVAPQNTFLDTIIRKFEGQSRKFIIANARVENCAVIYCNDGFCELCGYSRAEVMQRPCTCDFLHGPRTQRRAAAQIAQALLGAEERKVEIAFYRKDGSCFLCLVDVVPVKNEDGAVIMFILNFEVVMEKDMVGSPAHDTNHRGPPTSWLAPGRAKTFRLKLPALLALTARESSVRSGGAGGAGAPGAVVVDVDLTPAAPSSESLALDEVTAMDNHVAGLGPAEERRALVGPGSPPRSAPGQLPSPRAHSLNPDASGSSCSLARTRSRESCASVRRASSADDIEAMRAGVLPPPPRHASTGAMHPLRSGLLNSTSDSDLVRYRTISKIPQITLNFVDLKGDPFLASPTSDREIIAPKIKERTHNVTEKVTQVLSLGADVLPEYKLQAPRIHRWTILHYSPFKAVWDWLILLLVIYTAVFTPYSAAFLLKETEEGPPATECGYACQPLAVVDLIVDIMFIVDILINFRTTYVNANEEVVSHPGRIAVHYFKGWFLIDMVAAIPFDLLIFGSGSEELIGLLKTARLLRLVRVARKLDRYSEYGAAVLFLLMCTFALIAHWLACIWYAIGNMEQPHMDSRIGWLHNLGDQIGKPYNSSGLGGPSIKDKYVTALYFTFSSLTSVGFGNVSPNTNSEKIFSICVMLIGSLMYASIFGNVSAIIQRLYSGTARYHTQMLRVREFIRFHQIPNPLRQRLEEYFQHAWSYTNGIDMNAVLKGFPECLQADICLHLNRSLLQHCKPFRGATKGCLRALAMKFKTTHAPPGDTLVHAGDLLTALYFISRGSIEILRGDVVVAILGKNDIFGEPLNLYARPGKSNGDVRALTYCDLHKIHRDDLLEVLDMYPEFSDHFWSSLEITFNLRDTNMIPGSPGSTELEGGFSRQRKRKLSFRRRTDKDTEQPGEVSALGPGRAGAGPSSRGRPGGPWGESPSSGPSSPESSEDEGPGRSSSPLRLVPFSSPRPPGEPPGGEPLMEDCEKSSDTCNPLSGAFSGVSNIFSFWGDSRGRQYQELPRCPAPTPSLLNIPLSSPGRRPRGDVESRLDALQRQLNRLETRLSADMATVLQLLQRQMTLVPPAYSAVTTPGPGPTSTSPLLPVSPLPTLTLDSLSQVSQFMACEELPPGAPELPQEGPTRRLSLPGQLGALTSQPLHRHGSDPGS

Regarding `COc1nc2ccc(C#N)cc2cc1[C@@H](c1cccc(C)c1F)[C@@](O)(CCN(C)C)c1cc(SC)nc(SC)c1` (racemic), the MIC90 in series [1] came out at 0.02 µg/mL (≈ 0.0347 µM); in series [2] it was 0.17 µg/mL (≈ 0.295 µM). Further, the 50% inhibitory concentration (IC50) is over 10 µM in [3] and over 10 µg/mL in series [10]. Also, the microsomal CLint is 9.2 µL/min/mg in series [4] and 13 µL/min/mg in [5]. Further, the clearance in series [6] was found to be 22 mL/min/kg. In [7], the Vz/F was determined as 79 L/kg. This compound also showed an area under the curve AUC(0-inf) in series [8] of 2400 ng·h/mL. The bioavailability in [9] was 31%.

With `COc1cc([C@](O)(CCN(C)C)[C@@H](c2cc3cc(C#N)ccc3nc2OC)c2ccnc(OC)c2OC)cc(OC(F)F)n1` (racemic), the values for the MIC90 in series [1] and in [2] were under 0.02 µg/mL and 0.04 µg/mL (≈ 0.0656 µM), respectively. For the same compound, the figures for the IC50 in series [3] and in [10] were 7 µM and over 10 µg/mL, respectively. In addition, the values for the microsomal CLint in [4] and in [5] were 2.5 µL/min/mg and 11 µL/min/mg, respectively. Also, the clearance in series [6] came to 24 mL/min/kg. In addition, the Vz/F in series [7] worked out at 40 L/kg. Besides, in series [8], the total exposure AUC(0-inf) stood at 3000 ng·h/mL. The bioavailability in series [9] amounted to 43%.

On to `CCSc1cc([C@](O)(CCN(C)C)[C@H](c2ccccc2)c2cc3cc(Br)ccc3nc2OC)cc(SCC)n1` (racemic), for which the MIC90 was 0.02 µg/mL (≈ 0.0319 µM) in [1] and 0.05 µg/mL (≈ 0.0798 µM) in [2]. Further, the values for the IC50 in series [3] and in series [10] were over 30 µM and over 10 µg/mL, respectively. Moreover, the microsomal CLint in series [4] was 2.3 µL/min/mg; in series [5], 17 µL/min/mg. In series [6], this compound yielded a clearance of 11 mL/min/kg. In addition, the Vz/F in series [7] is 30 L/kg. Moreover, the AUC(0-inf) in series [8] came to 4000 ng·h/mL. The same compound returned a bioavailability in series [9] of 24%.

With `COc1nc2ccc(Br)cc2cc1[C@@H](c1ccnc(OC)c1OC)[C@@](O)(CCN(C)C)c1cc(SC)nc(SC)c1` (racemic), the MIC90 in series [1] and in series [2] was under 0.02 µg/mL in each case. The concentration for half-maximal inhibition (IC50) in series [3] is 2.8 µM; in series [10] it was over 10 µg/mL. The microsomal CLint in series [4] was determined as 8.8 µL/min/mg; in [5] it was 10 µL/min/mg. For the same compound, the clearance in [6] was 18 mL/min/kg. Further, the Vz/F in series [7] was determined as 64 L/kg. For the same compound, in series [8], the AUC(0-inf) was 3900 ng·h/mL. This compound showed a bioavailability in series [9] of 41%.

Consider `COc1cccc([C@H](c2cc3cc(C#N)ccc3nc2OC)[C@@](O)(CCN(C)C)c2cc(SC)nc(SC)c2)c1F` (racemic), for which the values for the MIC90 in series [1] and in [2] were 0.03 µg/mL (≈ 0.0506 µM) and 0.05 µg/mL (≈ 0.0844 µM), respectively. Besides, the 50% inhibitory concentration (IC50) is 5.1 µM in series [3] and over 10 µg/mL in series [10]. Also, the microsomal CLint in series [4] was determined as 15 µL/min/mg; in series [5], 20 µL/min/mg. In series [6], this compound displayed a clearance of 44 mL/min/kg. The Vz/F in series [7] was found to be 53 L/kg. This compound also had a total exposure AUC(0-inf) in series [8] of 1100 ng·h/mL. For the same compound, the bioavailability in series [9] is 28%.

`COc1cc([C@](O)(CCN(C)C)[C@@H](c2cc3cc(Br)ccc3nc2OC)c2ccnc(OC)c2OC)cc(OC(F)F)n1` (racemic): the MIC90 in series [1] and in series [2] was under 0.004 µg/mL throughout. Further, the figures for the IC50 in [3] and in [10] were over 10 µM and over 10 µg/mL, respectively. Besides, the microsomal CLint in series [4] came to 2.1 µL/min/mg; in [5], 4.9 µL/min/mg. In series [6], this compound came in with a clearance of 8.7 mL/min/kg. Also, in [7], the Vz/F amounted to 27 L/kg. Moreover, the AUC(0-inf) in series [8] was determined as 9800 ng·h/mL. Moreover, in series [9], the bioavailability is 50%.

For `COc1cc([C@](O)(CCN(C)C)[C@@H](c2cc3cc(Br)ccc3nc2OC)c2cccc(OC)c2F)cc(OC(F)F)n1` (racemic), the results for the MIC90 in series [1] and in series [2] were 0.04 µg/mL (≈ 0.0615 µM) and under 0.02 µg/mL, respectively. In addition, the IC50 was over 30 µM in [3] and over 10 µg/mL in series [10]. In addition, the microsomal CLint was 0.1 µL/min/mg in [4] and 6.4 µL/min/mg in series [5]. In [6], this compound returned a clearance of 9.7 mL/min/kg. The Vz/F in [7] amounted to 18 L/kg. In addition, the AUC(0-inf) in series [8] was found to be 14400 ng·h/mL. Moreover, the bioavailability in series [9] was determined as 83%.

Regarding `CCSc1cc([C@](O)(CCN(C)C)[C@@H](c2cc3cc(Br)ccc3nc2OC)c2cccc(OC)c2F)cc(SCC)n1` (racemic), the MIC90 in series [1] and in series [2] was under 0.02 µg/mL in each case. The IC50 in [3] is over 10 µM; in [10] it was 6.5 µg/mL (≈ 9.63 µM). The microsomal CLint came out at 4.9 µL/min/mg in series [4] and 12 µL/min/mg in series [5]. In [6], this compound came in with a clearance of 3.6 mL/min/kg. Moreover, the Vz/F in [7] came out at 14 L/kg. In addition, in series [8], the area under the curve AUC(0-inf) came out at 11900 ng·h/mL. In series [9], this compound registered a bioavailability of 25%.

Take `COc1cc([C@](O)(CCN(C)C)[C@@H](c2cc3cc(C#N)ccc3nc2OC)c2cccc(OC)c2F)cc(SC)n1` (racemic): the values for the MIC90 in series [1] and in series [2] were 0.02 µg/mL (≈ 0.0347 µM) and 0.04 µg/mL (≈ 0.0694 µM), respectively. For the same compound, the figures for the IC50 in [3] and in [10] were over 10 µM and over 10 µg/mL, respectively. Also, the microsomal CLint in series [4] is 16 µL/min/mg; in [5], 36 µL/min/mg. For the same compound, the clearance in [6] is 42 mL/min/kg. For the same compound, the Vz/F in series [7] was 54 L/kg. Besides, the area under the curve AUC(0-inf) in [8] was 1100 ng·h/mL. Moreover, in [9], the bioavailability came to 28%.

For the compound `COc1cc([C@](O)(CCN(C)C)[C@@H](c2cc3cc(Br)ccc3nc2OC)c2cccc(OC)c2F)cc(SC)n1` (racemic), the MIC90 in series [1] and in [2] was under 0.02 µg/mL throughout. Besides, the IC50 in series [3] was over 30 µM; in series [10], over 10 µg/mL. For the same compound, the figures for the microsomal CLint in [4] and in [5] were 4.8 µL/min/mg and 20 µL/min/mg, respectively. Further, the clearance in series [6] was determined as 13 mL/min/kg. The Vz/F in series [7] turned out to be 32 L/kg. The same compound showed an area under the curve AUC(0-inf) in [8] of 4600 ng·h/mL. For the same compound, in series [9], the bioavailability was determined as 31%.

On to `COc1cccc([C@H](c2cc3cc(Br)ccc3nc2OC)[C@@](O)(CCN(C)C)c2cc(SC)nc(SC)c2)c1F` (racemic), for which the MIC90 in [1] and in series [2] was under 0.02 µg/mL in each case. Besides, the values for the IC50 in series [3] and in [10] were over 10 µM and 9.6 µg/mL (≈ 14.8 µM), respectively. The microsomal CLint in series [4] stood at 3.4 µL/min/mg; in [5], 17 µL/min/mg. The same compound gave a clearance in series [6] of 13 mL/min/kg. The Vz/F in [7] was 15 L/kg. For the same compound, the total exposure AUC(0-inf) in series [8] came to 8400 ng·h/mL. Further, in series [9], the bioavailability came to 66%.

Regarding `COc1cc([C@](O)(CCN(C)C)[C@@H](c2cc3cc(C#N)ccc3nc2OC)c2ccnc(OC)c2OC)cc(N(C)C)n1` (racemic), the MIC90 in series [1] and in series [2] was 0.06 µg/mL (≈ 0.102 µM) throughout. For the same compound, the values for the IC50 in [3] and in [10] were 3.4 µM and over 10 µg/mL, respectively. The microsomal CLint was found to be 8.4 µL/min/mg in [4] and 16 µL/min/mg in series [5]. Further, in series [6], the clearance came out at 26 mL/min/kg. For the same compound, the Vz/F in [7] was found to be 14 L/kg. Besides, the AUC(0-inf) in series [8] stood at 3300 ng·h/mL. The same compound came in with a bioavailability in series [9] of 50%.

With `CCOc1cc([C@](O)(CCN(C)C)[C@@H](c2cc3cc(Br)ccc3nc2OC)c2c(OC)cncc2OC)cc(OC(C)C)n1` (racemic), the MIC90 in series [1] and in series [2] was under 0.02 µg/mL in each case. The 50% inhibitory concentration (IC50) is over 10 µM in [3] and over 10 µg/mL in series [10]. Moreover, the microsomal CLint amounted to 1.1 µL/min/mg in series [4] and 2.3 µL/min/mg in [5]. This compound also came in with a clearance in [6] of 2.7 mL/min/kg. In series [7], the Vz/F is 20 L/kg. In [8], this compound came in with an area under the curve AUC(0-inf) of 33000 ng·h/mL. The bioavailability in [9] turned out to be 58%.
